In ChEMBL document CHEMBL2093137, “WHO-TDR NTD Screening”:
≈ marks a conversion by molar mass, not a printed value.

Key:
Onchocerca ochengi = experiment: WHO-TDR: Onchocerciasis; type: functional; set-up: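 at 12.5 µM on microfilariae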
In short: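 Values are reported as percent inhibition and as IC50. They come from a whole-organism screen of a 10,000-compound diverse Life Chemicals library against microfilariae of Onchocerca ochengi or Onchocerca lienalis. The screen followed previously published standard procedures, with reference drugs as positive controls.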

Brugia malayi = experiment: WHO-TDR: Lymphatic Filariasis; type: functional; set-up: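 tested at 10 µM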
In short: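 Values are percent inhibition and IC50 from a whole-organism screen against Brugia malayi microfilariae. The compounds, 10,000 in all, came from a diverse Life Chemicals library filtered for drug-likeness and reactive groups.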

Schistosoma mansoni = experiment: WHO-TDR: Schistosomiasis; type: functional; set-up: concentration or dose not given beside the values
In short: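 Values are reported as percent inhibition and IC50. They come from a whole-organism screen of a 10,000-compound diverse Life Chemicals library against larval and/or adult worms of Schistosoma mansoni, Puerto Rican strain. The library had been filtered for drug-likeness and reactive groups.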

Plasmodium falciparum K1 = experiment: WHO-TDR: Malaria; type: functional, organism-based, Homo sapiens; conditions: Erythrocyte
In short: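 Following previously published standard procedures, with a reference drug serving as positive control, compounds were tested on the Plasmodium falciparum K1 strain inside human red blood cells. The 10,000-compound diverse set came from Life Chemicals after filtering for drug-likeness and reactive groups. Potency against the parasite appears as IC50.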

[1] = WHO-TDR: Cytotoxicity; type: toxicity, cell-based; conditions: human, MRC5 cells
Leishmania infantum = experiment: WHO-TDR: Leishmaniasis; type: functional, organism-based, Mus musculus; conditions: Macrophage
In short: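 Following previously published standard procedures, a whole-organism screen was run on Leishmania infantum MHOM/MA(BE)/67 amastigotes within murine peritoneal macrophages, with a reference drug as positive control. The 10,000 compounds tested formed a diverse Life Chemicals library filtered for drug-likeness and reactive groups. Potency against the parasite is reported as IC50.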

[2] = tested on: Trypanosoma brucei brucei; experiment: WHO-TDR: Human African Trypanosomiasis (HAT); type: functional, organism-based; conditions: Squib-427
In short: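 Bloodstream forms of the Trypanosoma brucei Squib 427 strain were tested in a whole-organism screen with a diverse library from Life Chemicals of 10,000 compounds. Before screening, the library was filtered for drug-likeness and for reactive groups. The assay used previously published standard procedures and included reference drugs as positive controls. Potency against the parasite is expressed as IC50.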

Trypanosoma cruzi = experiment: WHO-TDR: Chagas disease; type: functional, organism-based, Homo sapiens; conditions: MRC5
In short: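 Following previously published standard procedures, with a reference drug as positive control, a whole-organism assay was run on Trypanosoma cruzi Tulahuen CL2 beta-galactosidase strain amastigotes inside MRC-5SV2 human lung fibroblast host cells. The 10,000 compounds tested formed a diverse Life Chemicals library filtered for drug-likeness and reactive groups. Results are expressed as IC50 for antiparasitic potency.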

SMILES | % Inhibition (Onchocerca ochengi) [%] | % Inhibition (Brugia malayi) [%] | % Inhibition (Schistosoma mansoni) [%] | IC50 (Plasmodium falciparum K1) [µg/mL] | IC50 [1] [µg/mL] | IC50 (Leishmania infantum) [µg/mL] | IC50 [2] [µg/mL] | IC50 (Trypanosoma cruzi) [µg/mL]
O=C(Nc1nc(-c2ccc3c(c2)OCCO3)cs1)C1CCN(S(=O)(=O)c2ccc(Cl)cc2)CC1 | 50 | 0 | 0 | 8.56 (≈ 16.5 µM) | 2.74 (≈ 5.28 µM) | > 15.6 | 0.586 (≈ 1.13 µM) | 0.697 (≈ 1.34 µM)
O=C(Nc1nc(-c2ccccn2)cs1)C1CCN(S(=O)(=O)c2ccc(Cl)cc2)CC1 | 100 | 0 | 0 | 12.7 (≈ 27.5 µM) | > 13.9 | > 13.9 | 4.13 (≈ 8.93 µM) | 4.3 (≈ 9.28 µM)
Cc1ccc(S(=O)(=O)N2CCC(C(=O)Nc3c(C(N)=O)oc4ccccc34)CC2)cc1 | 100 | 0 | 0 | > 13.2 | > 13.2 | > 13.2 | > 13.2 | > 13.2
O=C(c1ccc2c(c1)OCCO2)N(CCCn1ccnc1)c1nc2c(F)cccc2s1 | 100 | 0 | 0 | 1.35 (≈ 3.08 µM) | 6.23 (≈ 14.2 µM) | > 14.2 | 4.56 (≈ 10.4 µM) | 3.6 (≈ 8.22 µM)
O=C(CSc1ccc(F)cc1)N(CCCn1ccnc1)c1nc2c(F)cccc2s1 | 100 | 0 | 0 | 2.13 (≈ 4.8 µM) | > 14.4 | > 14.4 | 4.62 (≈ 10.4 µM) | 5.11 (≈ 11.5 µM)
Cc1cccc2sc(N(CCCn3ccnc3)C(=O)c3ccc(Cl)s3)nc12 | 100 | 0 | 0 | 0.619 (≈ 1.48 µM) | 5.04 (≈ 12.1 µM) | > 13.6 | > 13.6 | 1.22 (≈ 2.93 µM)
CCOc1cccc2sc(N(CCCn3ccnc3)C(=O)c3cccs3)nc12 | 100 | 0 | 0 | 0.573 (≈ 1.39 µM) | 5.87 (≈ 14.2 µM) | > 13.5 | 4.31 (≈ 10.4 µM) | 4.08 (≈ 9.88 µM)
O=C(c1cccc(F)c1)N(CCCn1ccnc1)c1nc2ccc(F)cc2s1 | 100 | 0 | 0 | 0.745 (≈ 1.87 µM) | > 13 | > 13 | 4.17 (≈ 10.5 µM) | 3.32 (≈ 8.33 µM)
CCc1ccc2nc(N(CCCn3ccnc3)C(=O)/C=C/c3cccs3)sc2c1 | 100 | 0 | 0 | 0.163 (≈ 0.386 µM) | 3.5 (≈ 8.28 µM) | 4.46 (≈ 10.5 µM) | 1 (≈ 2.37 µM) | 0.399 (≈ 0.944 µM)
CCc1ccc2nc(N(CCCn3ccnc3)C(=O)C3COc4ccccc4O3)sc2c1 (stereo not given) | 100 | 0 | 0 | 0.363 (≈ 0.809 µM) | 4.4 (≈ 9.81 µM) | 4.71 (≈ 10.5 µM) | 4.71 (≈ 10.5 µM) | 1.22 (≈ 2.73 µM)
O=C(c1cccs1)N(CCCn1ccnc1)c1nc2c(F)cc(F)cc2s1 | 100 | 0 | 0 | 0.793 (≈ 1.96 µM) | 8.75 (≈ 21.6 µM) | > 13.2 | 4.23 (≈ 10.5 µM) | 4.01 (≈ 9.91 µM)
O=C(c1ccco1)N(CCCn1ccnc1)c1nc2c(F)cc(F)cc2s1 | 100 | 0 | 0 | 0.533 (≈ 1.37 µM) | 7.77 (≈ 20 µM) | > 12.7 | 4.08 (≈ 10.5 µM) | 3.97 (≈ 10.2 µM)
Cc1ccc(C)c2sc(N(CCCn3ccnc3)C(=O)COc3ccccc3)nc12 | 100 | 0 | 0 | 2.34 (≈ 5.56 µM) | 5.31 (≈ 12.6 µM) | 9.34 (≈ 22.2 µM) | 4.44 (≈ 10.6 µM) | 1.14 (≈ 2.71 µM)
Cc1ccc(C)c2sc(N(CCCn3ccnc3)C(=O)Cc3ccc(F)cc3)nc12 | 100 | 0 | 0 | 3.4 (≈ 8.04 µM) | 3.26 (≈ 7.73 µM) | 4.46 (≈ 10.6 µM) | 3.98 (≈ 9.41 µM) | 0.495 (≈ 1.17 µM)
COc1ccc(OC)c2sc(N(CCCn3ccnc3)C(=O)COc3ccccc3)nc12 | 100 | 0 | 0 | 3.16 (≈ 6.98 µM) | 4.9 (≈ 10.8 µM) | > 14.7 | 4.75 (≈ 10.5 µM) | 4.77 (≈ 10.5 µM)
COc1ccc(C)c2sc(N(CCCn3ccnc3)C(=O)Cc3ccccc3)nc12 | 100 | 0 | 0 | 0.615 (≈ 1.46 µM) | 4.07 (≈ 9.68 µM) | > 13.7 | 3.3 (≈ 7.85 µM) | 0.644 (≈ 1.53 µM)
COc1cccc(C(=O)N(CCCn2ccnc2)c2nc3c(C)c(C)ccc3s2)c1OC | 100 | 0 | 0 | 1.28 (≈ 2.85 µM) | 3.15 (≈ 6.99 µM) | 4.73 (≈ 10.5 µM) | 1.34 (≈ 2.97 µM) | 0.648 (≈ 1.44 µM)
COc1ccc(Cl)c2sc(N(CCCn3ccnc3)C(=O)c3cccc(F)c3)nc12 | 100 | 0 | 0 | 3.63 (≈ 8.15 µM) | 4.08 (≈ 9.16 µM) | > 14.4 | 4.67 (≈ 10.5 µM) | 3.68 (≈ 8.27 µM)
O=C(CS(=O)(=O)Cc1ccccc1)Nc1cc(Cl)cc(Cl)c1 | 100 | 0 | 0 | > 10.7 | > 10.7 | > 10.7 | > 10.7 | > 10.7
CCOC(=O)Cn1/c(=N\C(=O)CCCS(=O)(=O)Cc2ccccc2)sc2cc(F)ccc21 | 100 | 0 | 0 | > 14.4 | > 14.4 | > 14.4 | > 14.4 | > 14.4
CCc1nnc(NS(=O)(=O)c2ccc(NC(=O)c3ccc(S(=O)(=O)N4CCCCC4C)cc3)cc2)s1 (stereo not given) | 100 | 0 | 0 | 13.4 (≈ 24.4 µM) | > 16.5 | > 16.5 | 5.34 (≈ 9.71 µM) | > 16.5
O=C(Nc1nnc(CCSc2ccccc2)o1)c1ccc(Cl)cc1 | 100 | 0 | 0 | > 10.8 | 3.41 (≈ 9.49 µM) | 3.49 (≈ 9.71 µM) | 3.49 (≈ 9.71 µM) | 3.77 (≈ 10.5 µM)
CCOC(=O)N1CCc2nc(NC(=O)CCCS(=O)(=O)c3ccc(F)cc3)sc2C1 | 100 | 0 | 0 | 6.65 (≈ 14.6 µM) | > 13.7 | > 13.7 | > 13.7 | > 13.7
CCc1nnc(NS(=O)(=O)c2ccc(NC(=O)c3nc4ccccc4s3)cc2)s1 | 100 | 0 | 0 | > 13.4 | > 13.4 | > 13.4 | > 13.4 | > 13.4
C=CCn1c(Sc2nc3ccccc3o2)nc2c1c(=O)[nH]c(=O)n2C | 0 | 20 | 0 | 10.7 (≈ 30 µM) | > 10.7 | > 10.7 | 0.337 (≈ 0.948 µM) | 4.04 (≈ 11.4 µM)
C/C=C/Cn1c(=O)c2c(nc3n(C(C)c4ccccc4)c(C)cn23)n(C)c1=O (stereo not given) | 0 | 20 | 0 | 6.29 (≈ 16.7 µM) | > 11.3 | > 11.3 | 0.099 (≈ 0.262 µM) | 3.82 (≈ 10.1 µM)
Cc1c(Cl)cccc1-n1c(-c2ccc(F)cc2)cn2c3c(=O)n(C)c(=O)n(C)c3nc12 | 100 | 20 | 0 | 2.97 (≈ 6.79 µM) | 6.43 (≈ 14.7 µM) | 4.25 (≈ 9.71 µM) | 3.81 (≈ 8.7 µM) | > 13.1
Cc1ccc(S(=O)(=O)N(CC(O)CNCc2ccco2)c2ccc(F)cc2)cc1 (stereo not given) | 100 | 0 | 0 | 1.27 (≈ 3.04 µM) | > 16.2 | > 16.2 | 5.19 (≈ 12.4 µM) | 5.67 (≈ 13.5 µM)
O=C1C=CC(=O)N1c1ccccc1F | 100 | 20 | 0 | > 5.73 | 1.81 (≈ 9.48 µM) | > 5.73 | > 5.73 | 3.28 (≈ 17.2 µM)
Cc1ccc(C)c2sc(N(CCCn3ccnc3)C(=O)c3ccco3)nc12 | 100 | 0 | 0 | 0.45 (≈ 1.18 µM) | 3.53 (≈ 9.28 µM) | > 12.5 | 3.86 (≈ 10.2 µM) | 1.49 (≈ 3.92 µM)
